Data published in ChEMBL document CHEMBL4371031, “In Vitro Antiviral Activity of New Oxazoline Derivatives as Potent Poliovirus Inhibitors” (J Med Chem, 2019).

Key:
[1] = test system: Poliovirus 1; experiment: Antiviral activity against Poliovirus Sabin 1 infected in human HeLa cells assessed as reduction in virus-induced cytopathic effect after 72 hrs by crystal violet staining-based assay; assay type: functional, organism-based; conditions: Enterovirus C
Method in brief: (§1)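 HeLa cells grown in MEM-10% FBS, seeded at 2x10^5 cells/mL in MEM-2% FBS and preincubated 24 h at 37°C, 5% CO2. Compound and virus were cross-titrated […] compound in 0.5 log10 steps (7-point curves), with duplicate wells and three replicate tests per virus. After 72 h at 37°C, cells were crystal violet stained and read at 590 nm. EC50 came from a four-parameter fit; if all virus dilutions gave >80% monolayer destruction, the value was […].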

[2] = test system: Poliovirus 1; experiment: Antiviral activity against Human poliovirus 1 10688 infected in human HeLa cells assessed as reduction in virus-induced cytopathic effect after 72 hrs by crystal violet staining-based assay; assay type: functional, organism-based; conditions: Enterovirus C, 10688, HeLa; method in brief: as §1
[3] = test system: Poliovirus 1; experiment: Antiviral activity against Human poliovirus 1 10689 infected in human HeLa cells assessed as reduction in virus-induced cytopathic effect after 72 hrs by crystal violet staining-based assay; assay type: functional, organism-based; conditions: Enterovirus C, 10689, HeLa; method in brief: as §1
[4] = test system: Poliovirus 1; experiment: Antiviral activity against Human poliovirus 1 10690 infected in human HeLa cells assessed as reduction in virus-induced cytopathic effect after 72 hrs by crystal violet staining-based assay; assay type: functional, organism-based; conditions: Enterovirus C, 10690, HeLa; method in brief: as §1
[5] = test system: Poliovirus 1; experiment: Antiviral activity against Human poliovirus 1 10222 infected in human HeLa cells assessed as reduction in virus-induced cytopathic effect after 72 hrs by crystal violet staining-based assay; assay type: functional, organism-based; conditions: Enterovirus C, 10222, HeLa; method in brief: as §1
[6] = test system: Poliovirus 1; experiment: Antiviral activity against Human poliovirus 1 10236 infected in human HeLa cells assessed as reduction in virus-induced cytopathic effect after 72 hrs by crystal violet staining-based assay; assay type: functional, organism-based; conditions: Enterovirus C, 10236, HeLa; method in brief: as §1
[7] = test system: Poliovirus 1; experiment: Antiviral activity against Human poliovirus 1 10237 infected in human HeLa cells assessed as reduction in virus-induced cytopathic effect after 72 hrs by crystal violet staining-based assay; assay type: functional, organism-based; conditions: Enterovirus C, 10237, HeLa; method in brief: as §1
[8] = test system: Poliovirus 1; experiment: Antiviral activity against Human poliovirus 1 10238 infected in human HeLa cells assessed as reduction in virus-induced cytopathic effect after 72 hrs by crystal violet staining-based assay; assay type: functional, organism-based; conditions: Enterovirus C, 10238, HeLa; method in brief: as §1
[9] = test system: Poliovirus 1; experiment: Antiviral activity against Human poliovirus 1 10239 infected in human HeLa cells assessed as reduction in virus-induced cytopathic effect after 72 hrs by crystal violet staining-based assay; assay type: functional, organism-based; conditions: Enterovirus C, 10239, HeLa; method in brief: as §1
[10] = test system: Poliovirus 1; experiment: Antiviral activity against Human poliovirus 1 10240 infected in human HeLa cells assessed as reduction in virus-induced cytopathic effect after 72 hrs by crystal violet staining-based assay; assay type: functional, organism-based; conditions: Enterovirus C, 10240, HeLa; method in brief: as §1
[11] = test system: Poliovirus 1; experiment: Antiviral activity against Human poliovirus 1 10241 infected in human HeLa cells assessed as reduction in virus-induced cytopathic effect after 72 hrs by crystal violet staining-based assay; assay type: functional, organism-based; conditions: Enterovirus C, 10241, HeLa; method in brief: as §1
[12] = test system: Poliovirus 1; experiment: Antiviral activity against Human poliovirus 1 10242 infected in human HeLa cells assessed as reduction in virus-induced cytopathic effect after 72 hrs by crystal violet staining-based assay; assay type: functional, organism-based; conditions: Enterovirus C, 10242, HeLa; method in brief: as §1
[13] = test system: Poliovirus 2; experiment: Antiviral activity against Human poliovirus 2 10219 infected in human HeLa cells assessed as reduction in virus-induced cytopathic effect after 72 hrs by crystal violet staining-based assay; assay type: functional, organism-based; conditions: Enterovirus C, 10219, HeLa; method in brief: as §1
[14] = test system: Poliovirus 2; experiment: Antiviral activity against Human poliovirus 2 10221 infected in human HeLa cells assessed as reduction in virus-induced cytopathic effect after 72 hrs by crystal violet staining-based assay; assay type: functional, organism-based; conditions: Enterovirus C, 10221, HeLa; method in brief: as §1
[15] = test system: Poliovirus 2; experiment: Antiviral activity against Human poliovirus 2 10226 infected in human HeLa cells assessed as reduction in virus-induced cytopathic effect after 72 hrs by crystal violet staining-based assay; assay type: functional, organism-based; conditions: Enterovirus C, 10226, HeLa; method in brief: as §1
[16] = test system: Poliovirus 2; experiment: Antiviral activity against Human poliovirus 2 10227 infected in human HeLa cells assessed as reduction in virus-induced cytopathic effect after 72 hrs by crystal violet staining-based assay; assay type: functional, organism-based; conditions: Enterovirus C, 10227, HeLa; method in brief: as §1
[17] = test system: Poliovirus 2; experiment: Antiviral activity against Human poliovirus 2 10228 infected in human HeLa cells assessed as reduction in virus-induced cytopathic effect after 72 hrs by crystal violet staining-based assay; assay type: functional, organism-based; conditions: Enterovirus C, 10228, HeLa; method in brief: as §1
[18] = test system: Poliovirus 2; experiment: Antiviral activity against Human poliovirus 2 10230 infected in human HeLa cells assessed as reduction in virus-induced cytopathic effect after 72 hrs by crystal violet staining-based assay; assay type: functional, organism-based; conditions: Enterovirus C, 10230, HeLa; method in brief: as §1
[19] = test system: Poliovirus 2; experiment: Antiviral activity against Human poliovirus 2 10231 infected in human HeLa cells assessed as reduction in virus-induced cytopathic effect after 72 hrs by crystal violet staining-based assay; assay type: functional, organism-based; conditions: Enterovirus C, 10231, HeLa; method in brief: as §1
[20] = test system: Poliovirus 2; experiment: Antiviral activity against Human poliovirus 2 10234 infected in human HeLa cells assessed as reduction in virus-induced cytopathic effect after 72 hrs by crystal violet staining-based assay; assay type: functional, organism-based; conditions: Enterovirus C, 10234, HeLa; method in brief: as §1
[21] = test system: Poliovirus 3; experiment: Antiviral activity against Human poliovirus 3 10805 infected in human HeLa cells assessed as reduction in virus-induced cytopathic effect after 72 hrs by crystal violet staining-based assay; assay type: functional, organism-based; conditions: Enterovirus C, 10805, HeLa; method in brief: as §1
[22] = test system: Poliovirus 1; experiment: Antiviral activity against Human poliovirus 1 Brunhilde infected in human HeLa cells assessed as reduction in virus-induced cytopathic effect after 72 hrs by crystal violet staining-based assay; assay type: functional, organism-based; conditions: Enterovirus C; method in brief: as §1
[23] = test system: Poliovirus 2; experiment: Antiviral activity against Human poliovirus 2 MEF-1 infected in human HeLa cells assessed as reduction in virus-induced cytopathic effect after 72 hrs by crystal violet staining-based assay; assay type: functional, organism-based; conditions: Enterovirus C, MEF-1, HeLa; method in brief: as §1
[24] = test system: Poliovirus 3; experiment: Antiviral activity against Human poliovirus 3 Saukett infected in human HeLa cells assessed as reduction in virus-induced cytopathic effect after 72 hrs by crystal violet staining-based assay; assay type: functional, organism-based; conditions: Enterovirus C; method in brief: as §1
[25] = test system: Poliovirus 3; experiment: Antiviral activity against Human poliovirus 3 Leon infected in human HeLa cells assessed as reduction in virus-induced cytopathic effect after 72 hrs by crystal violet staining-based assay; assay type: functional, organism-based; conditions: Enterovirus C; method in brief: as §1
[26] = test system: Poliovirus 1; experiment: Antiviral activity against Human poliovirus 1 Sabin 1 infected in human HeLa cells assessed as reduction in virus-induced cytopathic effect after 72 hrs by crystal violet staining-based assay; assay type: functional, organism-based; conditions: Enterovirus C, Sabin 1, HeLa; method in brief: as §1
[27] = test system: Poliovirus 2; experiment: Antiviral activity against Human poliovirus 2 Sabin 2 infected in human HeLa cells assessed as reduction in virus-induced cytopathic effect after 72 hrs by crystal violet staining-based assay; assay type: functional, organism-based; conditions: Enterovirus C, Sabin 2, HeLa; method in brief: as §1
[28] = Cytotoxicity against human HeLa cells after 72 hrs by ATP-bioluminescence cell viability assay; assay type: cell-based
Method in brief: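 Luminescent ATP cell-viability read-out on HeLa cells with compound only, run under conditions similar to the cytopathic-effect assay (72 h, 37°C). Signal was compared with cell-only wells. CC50 was derived from the titration curves.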

[29] = Therapeutic ratio of CC50 for human HeLa cells to EC50 for Poliovirus Sabin 2 infected in human HeLa cells; assay type: toxicity, cell-based; conditions: read-out: Ratio CC50/EC50

| Structure (SMILES) | EC50 [1] [nM] | EC50 [2] [nM] | EC50 [3] [nM] | EC50 [4] [nM] | EC50 [5] [nM] | EC50 [6] [nM] | EC50 [7] [nM] | EC50 [8] [nM] | EC50 [9] [nM] | EC50 [10] [nM] | EC50 [11] [nM] | EC50 [12] [nM] | EC50 [13] [nM] | EC50 [14] [nM] | EC50 [15] [nM] | EC50 [16] [nM] | EC50 [17] [nM] | EC50 [18] [nM] | EC50 [19] [nM] | EC50 [20] [nM] | other results |
| --- | --- | --- | --- | --- | --- | --- | --- | --- | --- | --- | --- | --- | --- | --- | --- | --- | --- | --- | --- | --- | --- |
| Cc1ccc(C(=O)CCCCOc2ccc(C3=NCCO3)cc2)s1 | 90800 | 40 | 60 | 48700 | 7890 | 2720 | 5750 | 2100 | 940 | 3620 | 3170 | 37900 | 30 | 20 | > 100000 | 30 | 10100 | 100 | 50 | 30 | EC50 [21]: 270 nM; EC50 [22]: 990 nM; EC50 [23]: > 100000 nM; EC50 [24]: 350 nM; EC50 [25]: 170 nM; EC50 [26]: 12500 nM; EC50 [27]: 30 nM; CC50 at 72 h [28]: > 50000 nM; selectivity ratio [29]: > 1670 |
| Cc1ccc(C(=O)CCCCSc2ccc(C3=NCCO3)cc2)s1 | 118 | 2800 | 2030 | 2000 | 4900 | 720 | 6470 | 7470 | 5630 | 8470 | 8070 | 8200 | 1200 | 2370 | 130 | 4330 | 9100 | 5330 | 5330 | 2470 | EC50 [21]: 1500 nM; EC50 [22]: 470 nM; EC50 [23]: 1260 nM; EC50 [24]: 1670 nM; EC50 [25]: 1110 nM; EC50 [26]: 700 nM; EC50 [27]: 160 nM; CC50 at 72 h [28]: 20000 nM; selectivity ratio [29]: 146 |
| Cc1ccc(C(=O)CCC/C=C/c2ccc(C3=NCCO3)cc2)s1 | 338 | 40 | 34 | 1260 | 1130 | 720 | 280 | 190 | 220 | 270 | 370 | 20 | 30 | 20 | 20 | 40 | 500 | 30 | 30 | 20 | EC50 [21]: 30 nM; EC50 [22]: 70 nM; EC50 [23]: 30 nM; EC50 [24]: 40 nM; EC50 [25]: 950 nM; EC50 [26]: 340 nM; EC50 [27]: 30 nM; CC50 at 72 h [28]: > 50000 nM; selectivity ratio [29]: > 1850 |
